Reference: ChEMBL document CHEMBL1156795, “Rational design of 5-phenyl-3-isoxazolecarboxylic acid ethyl esters as growth inhibitors of Mycobacterium tuberculosis. a potent and selective series for further drug development” (J Med Chem, 2010)
In brackets after ≈: the same amount, converted by molar mass.

Experiments:
Assay type in all cases: functional
[1] = tested on: Mycobacterium tuberculosis; assay: Antimycobacterial activity against streptomycin-resistant Mycobacterium tuberculosis H37Rv after 16 to 24 hrs by microplate alamar
How it was run: (§1)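 MIC by MABA against Mtb strains resistant to isoniazid, rifampin or streptomycin. Values are averages of two to three independent experiments.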

[2] = tested on: Mycobacterium tuberculosis; assay: Antimycobacterial activity against rifampin-resistant Mycobacterium tuberculosis H37Rv after 16 to 24 hrs by microplate alamar; how it was run: as §1
[3] = tested on: Mycobacterium tuberculosis; assay: Antimycobacterial activity against isoniazid-resistant Mycobacterium tuberculosis H37Rv after 16 to 24 hrs by microplate alamar; how it was run: as §1

| Compound | MIC [1] | MIC [2] | MIC [3] |
| --- | --- | --- | --- |
| CCOC(=O)c1cc(-c2cccc(OCc3c(F)cccc3F)c2)on1 | 1.1 µM (≈ 0.395 µg/mL) | 1 µM (≈ 0.359 µg/mL) | 1.1 µM (≈ 0.395 µg/mL) |
| CCOC(=O)c1cc(-c2cccc(OCc3cccc(F)c3F)c2)on1 | 1 µM (≈ 0.359 µg/mL) | 1 µM (≈ 0.359 µg/mL) | 1 µM (≈ 0.359 µg/mL) |
| CCOC(=O)c1cc(-c2cccc(OCc3cccc(C(F)(F)F)c3)c2)on1 | 0.9 µM (≈ 0.352 µg/mL) | 1 µM (≈ 0.391 µg/mL) | 0.9 µM (≈ 0.352 µg/mL) |
| CCOC(=O)c1cc(-c2cccc(OCc3ccccc3Cl)c2)on1 | 1 µM (≈ 0.358 µg/mL) | 1 µM (≈ 0.358 µg/mL) | 1 µM (≈ 0.358 µg/mL) |
| CCOC(=O)c1cc(-c2cccc(OCc3cccc(Br)c3)c2)on1 | 1 µM (≈ 0.402 µg/mL) | 1 µM (≈ 0.402 µg/mL) | 1 µM (≈ 0.402 µg/mL) |
| CCOC(=O)c1cc(-c2cccc(OCc3cc(F)ccc3F)c2)on1 | 1.2 µM (≈ 0.431 µg/mL) | 1 µM (≈ 0.359 µg/mL) | 1 µM (≈ 0.359 µg/mL) |
| CCOC(=O)c1cc(-c2cccc(OCc3cccc(C(F)(F)F)c3F)c2)on1 | 1 µM (≈ 0.409 µg/mL) | 1 µM (≈ 0.409 µg/mL) | 0.9 µM (≈ 0.368 µg/mL) |
| NNC(=O)c1ccncc1 [ISONIAZID] | 0.5 µM (≈ 0.0686 µg/mL) | 0.4 µM (≈ 0.0549 µg/mL) | > 128 µM |
| CO[C@H]1/C=C/O[C@@]2(C)Oc3c(C)c(O)c4c(O)c(c(/C=N/N5CCN(C)CC5)c(O)c4c3C2=O)NC(=O)/C(C)=C\C=C\[C@H](C)[C@H](O)[C@@H](C)[C@@H](O)[C@@H](C)[C@H](OC(C)=O)[C@@H]1C [RIFAMPIN] | > 0.1 µM | > 32 µM | > 0.1 µM |
| CN[C@@H]1[C@H](O[C@H]2[C@H](O[C@H]3[C@H](O)[C@@H](O)[C@H](N=C(N)N)[C@@H](O)[C@@H]3N=C(N)N)O[C@@H](C)[C@]2(O)C=O)O[C@@H](CO)[C@H](O)[C@H]1O [STREPTOMYCIN] | > 32 µM | 0.2 µM (≈ 0.116 µg/mL) | 0.4 µM (≈ 0.233 µg/mL) |
